Measurements published in article PMC8068092 (Molecular pharmaceutics, 2020).

How the values were obtained:
[1] = test system: MDA-MB-468 (mtp53 R273H) and MCF7 (wtp53) xenografts; experiment: NIRF imaging in mice bearing bilateral MCF7/MDA-MB-468 xenografts; assay type: in vivo, mouse
[2] = test system: MDA-MB-468 cells (mtp53 R273H) compared to MCF7 cells (wtp53); experiment: Cy5p53Tet cellular uptake by live cell imaging; assay type: cell-based, human; conditions: 500 nM, 2 h incubation, 37 °C; confocal microscopy, Nikon Element analysis, at least 200 cells per sample
[3] = test system: MDA-MB-468 shp53 cells (mtp53 R273H knockdown); experiment: Cy5p53Tet uptake with and without shRNA depletion of mtp53; assay type: cell-based, human; conditions: 500 nM; for Reduction of Cy5p53Tet signal (relative ROI intensity) on depletion of mtp53: knockdown vs control
In short: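 MDA-MB-468 shp53 knockdown induced with 8 μg/mL doxycycline for 7 days; p53 depletion checked by Western blot. Cells seeded at 2 × 10^5 per well 1 day before, then given 500 nM Cy5-peptide at 37 °C for 30 min, 2 h, 4 h or 24 h. Peptide removed, cells PBS-washed, Hoechst-stained (1 μg/mL, 5 min), confocal Z-stacks at 60×. Three independent experiments; mean + SEM, two-tailed t-test.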

[4] = test system: MDA-MB-468 cells (mtp53 R273H); experiment: Peptide cytotoxicity assay; assay type: cell-based, human; conditions: 500 nM Cy5p53Tet, 24 h, three independent experiments
In short: (§1)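 Cells (1.25 × 10^5, 12-well) seeded the day before at 37 °C, then given 500 nM Cy5-peptide for 24 h. MTT (5 mg/mL solution) added for 1 h at 37 °C. Product dissolved in 0.04 N HCl/isopropanol, 5 min in the dark at room temperature. Absorbance read at 550 nm minus 620 nm background. Three independent experiments; mean ± SEM, t-test.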

[5] = test system: MDA-MB-468 cells (mtp53) compared to MCF7 cells (wtp53); experiment: Cy5p53Tet cellular uptake by flow cytometry; assay type: cell-based, human; conditions: 2 h, 37 °C
In short: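 MCF7 and MDA-MB-468 cells in DMEM with 10% FBS, seeded at 5 × 10^5 per well and held at 37 °C overnight. Medium swapped for vehicle, 100 or 500 nM Cy5-peptide for 2 h at 37 °C. Cells washed, trypsinized, pelleted and resuspended in PBS. 2 × 10^4 events per sample; geometric MFI taken.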

[6] = test system: MCF-10A nonmalignant human mammary epithelial cells (wtp53); experiment: Peptide cytotoxicity assay; assay type: cell-based; conditions: 500 nM Cy5p53Tet, 24 h, three independent experiments
[7] = test system: MCF7 cells (wtp53); experiment: Peptide cytotoxicity assay; assay type: cell-based, human; conditions: 500 nM Cy5p53Tet, 24 h, three independent experiments
In short: as §1

[8] = test system: HCC70 cells (mtp53 R248Q); experiment: Peptide cytotoxicity assay; assay type: cell-based, human; conditions: 500 nM Cy5p53Tet, 24 h, three independent experiments
In short: as §1

[9] = after intravenous administration, IVIS Spectrum

H-CysCy5-RKKRRQRRGEYFTLQIRGRER-FEMFRELNEALELK-OH [Cy5p53Tet]
In vivo NIRF signal in MCF7 tumors [1, 9]: no signal was present
In vivo NIRF signal in MDA-MB-468 tumors [1, 9]: clearly observed
Signal in healthy tissues (whole-body and resected tissue images) ([1]; liver, large intestines, small intestines, three mice): significantly high levels of the signal in several healthy tissues
Uptake of Cy5p53Tet in MDA-MB-468 cells compared to MCF7 cells [2]: twofold higher uptake
Reduction of Cy5p53Tet signal (relative ROI intensity) on depletion of mtp53 ([3]; 30 min incubation): 61%
Reduction of Cy5p53Tet signal (relative ROI intensity) on depletion of mtp53 ([3]; 2 h incubation): 63%
Reduction of Cy5p53Tet signal (relative ROI intensity) on depletion of mtp53 ([3]; 4 h incubation): 67%
Difference of Cy5p53Tet signal between knockdown and control cells ([3]; 24 h incubation): no statistically significant difference
Reduction of mitochondrial activity (MTT) [4]: 10.6%
Geometric MFI, fold more uptake in MDA-MB-468 than in MCF7 cells ([5]; 100 nM Cy5p53Tet): 1.58 fold
Geometric MFI, fold more uptake in MDA-MB-468 than in MCF7 cells ([5]; 500 nM Cy5p53Tet): 1.65 fold
Reduction of mitochondrial activity (MTT) [6]: No significant reduction of mitochondrial activity
Reduction of mitochondrial activity (MTT) [7]: 9.8%
Reduction of mitochondrial activity (MTT) [8]: 13.6%
